Among the data in ChEMBL document CHEMBL2021905, “Structure-activity relationship of novel menaquinone-4 analogues: modification of the side chain affects their biological activities” (J Med Chem, 2012) are Activity, Drug metabolism and fold induction values, retold here.

The target of series [1] is T1, Nuclear receptor subfamily 1 group I member 2 (Homo sapiens, UniProt O75469).
T1 sequence (O75469 whole entry): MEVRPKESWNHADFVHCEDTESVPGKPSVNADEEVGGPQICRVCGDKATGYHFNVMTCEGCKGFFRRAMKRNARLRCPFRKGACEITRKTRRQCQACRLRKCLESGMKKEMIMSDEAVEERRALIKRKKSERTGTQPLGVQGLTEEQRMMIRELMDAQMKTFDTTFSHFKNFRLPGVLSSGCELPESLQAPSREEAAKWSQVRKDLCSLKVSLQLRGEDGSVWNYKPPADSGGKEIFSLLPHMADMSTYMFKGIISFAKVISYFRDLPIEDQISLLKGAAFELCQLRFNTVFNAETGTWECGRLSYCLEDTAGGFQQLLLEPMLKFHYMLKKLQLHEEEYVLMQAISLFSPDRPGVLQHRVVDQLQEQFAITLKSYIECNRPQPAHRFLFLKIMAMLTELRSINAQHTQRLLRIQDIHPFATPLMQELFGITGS
The series can be described thus: (§1) Induction of human SXR transcriptional activity expressed in human HepG2 cells coexpressing GAL4 at 5 X 10^-6 M after 48 hrs by luciferase reporter gene assay relative to vehicle-treated control. Type of series: cell-based. As to conditions: hepg2, 48 h, 5 µM; call rule not given here. The method, boiled down:
(§2)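 HepG2 cells (2 × 10^5 per well), maintained in Eagle's modified medium with 10% FCS and 1% each penicillin/streptomycin, transfected with pM-SXR (GAL4 fusion), pGVP2-GAL2 reporter and pRL-CMV. 24 h after transfection, treated in fresh medium with compound or ethanol vehicle for 48 h. Dual-luciferase read-out, firefly normalized to Renilla. Three independent experiments; mean ± SD.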
Background: Reporter assays use an easily measured gene product as a stand-in for the process of interest.

In series [2] the test system is MG-63. Kind of series: Prodrug conversion in human MG63 cells assessed as formation of deuterium 1a-methyl-7a-((2E,6E,10E)-3,7,11,15-tetramethylhexadeca-2,6,10,14-tetraenyl)naphtho[2,3-b]oxirene-2,7(1aH,7aH)-dione at 1 uM for 24 hrs by LC-APCI-MS/MS analysis. Type of series: ADME, cell-based. As to conditions: mg-63, 24 h. The method, boiled down: (§3)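 MG-63 human osteosarcoma cells incubated with compound at a final 1.0 μM, 37 °C, 24 h. Cellular vitamin K compounds extracted with hexane. Converted menaquinone-4 and its epoxide quantified by LC-APCI-MS/MS. Three independent experiments; mean ± SD.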

In series [3] the test system is MG-63. The series can be described thus: Prodrug conversion in human MG63 cells assessed as formation of MK-4 at 1 uM for 24 hrs by LC-APCI-MS/MS analysis. It is filed as ADME, cell-based. As to conditions: mg-63, 24 h. The method, boiled down: as §3
Series [4] deals with MG-63. Kind of series: Prodrug conversion in human MG63 cells assessed as formation of deuterium 2-methyl-3-((2E,6E,10E)-3,7,11,15-tetramethylhexadeca-2,6,10,14-tetraenyl)naphthalene-1,4-dione at 1 uM for 24 hrs by LC-APCI-MS/MS analysis. As to conditions: mg-63, 24 h. It is filed as ADME, cell-based. The method, boiled down:
as §3

Series [5] addresses T2, SXR (nuclear receptor subfamily 1 group I member 2) (Homo sapiens, UniProt O75469).
T2 sequence (O75469 whole entry): T1 sequence (O75469 whole entry)
The description is as §1. Type of series: cell-based. The conditions noted are these: HepG2 cells expressing human SXR and GAL4, read-out: FC. The method, boiled down:
as §2

Take `[2H]c1c([2H])c([2H])c2c(c1[2H])C(=O)C(C/C=C(\C)CCCC(C)CC/C=C(\C)CCC=C(C)C)=C(C([2H])([2H])[2H])C2=O` (centres undefined): the outcome in series [1] was Active.
The same measure, in the same setting: the result for `[2H]c1c([2H])c([2H])c2c(c1[2H])C(=O)C(C/C=C(\C)CCCC(C)CCCC(C)CCC=C(C)C)=C(C([2H])([2H])[2H])C2=O` (centres undefined) reads “Not Active”; that for `[2H]c1c([2H])c([2H])c2c(c1[2H])C(=O)C(C/C=C(\C)CCCC(C)CCCC(C)CCCC(C)C)=C(C([2H])([2H])[2H])C2=O` (centres undefined), “Not Active”; that for `[2H]c1c([2H])c([2H])c2c(c1[2H])C(=O)C(CCC(C)CCCC(C)CCCC(C)CCCC(C)C)=C(C([2H])([2H])[2H])C2=O` (centres undefined), “Not Active”.
On to `[2H]c1c([2H])c([2H])c2c(c1[2H])C(=O)C(C/C=C(\C)CC([2H])([2H])/C=C(/CC/C=C(\C)CCC=C(C)C)C([2H])([2H])[2H])=C(C([2H])([2H])[2H])C2=O`, for which the Drug metabolism result in the series with MG-63 [2], in the series on MG-63 [3] and in the series on MG-63 [4] was “Active” throughout.
As for `[2H]c1c([2H])c([2H])c2c(c1[2H])C(=O)C(C/C=C(\C)CC/C=C(\C)CC/C=C(\C)CCC=C(C)C)=C(C([2H])([2H])[2H])C2=O`, in series [5], the fold induction at 48 h, 5 µM was determined as 7.
For the molecule `[2H]c1c([2H])c([2H])c2c(c1[2H])C(=O)C(C/C=C/CC/C=C(\C)CC/C=C(\C)CCC=C(C)C)=C(C([2H])([2H])[2H])C2=O`, the Drug metabolism result in the series on MG-63 [2], in the series on MG-63 [3] and with MG-63 [4] was “Active” throughout. The result in series [1] was Active.
For the molecule `[2H]c1c([2H])c([2H])c2c(c1[2H])C(=O)C(C/C=C(\C)CC/C=C/CC/C=C(\C)CCC=C(C)C)=C(C([2H])([2H])[2H])C2=O`, the Drug metabolism entry with MG-63 [2], with MG-63 [3] and in the series on MG-63 [4] was “Active” throughout. Also, the result in series [1] was Active.
On to `[2H]c1c([2H])c([2H])c2c(c1[2H])C(=O)C(C/C=C(\C)CC/C=C(\C)CC/C=C/CCC=C(C)C)=C(C([2H])([2H])[2H])C2=O`, for which the Drug metabolism result in the series on MG-63 [2], with MG-63 [3] and in the series with MG-63 [4] was “Active” in each case. Besides, the outcome in series [1] was Active.
Take `[2H]c1c([2H])c([2H])c2c(c1[2H])C(=O)C(C/C=C(\C)CC/C=C(\C)CC/C=C(\C)CC/C=C/C)=C(C([2H])([2H])[2H])C2=O`: the Drug metabolism result in the series on MG-63 [2], in the series with MG-63 [3] and with MG-63 [4] was “Active” in each case. Also, the result in series [1] was Active.
